Measurements of several laboratories.
Compare with care: the assays were run in different laboratories.
Target: Alpha-1D adrenergic receptor (ADRA1D, Homo sapiens, UniProt P25100)
Concentration: 10 µM
Residues used in one study (P25100 1-572): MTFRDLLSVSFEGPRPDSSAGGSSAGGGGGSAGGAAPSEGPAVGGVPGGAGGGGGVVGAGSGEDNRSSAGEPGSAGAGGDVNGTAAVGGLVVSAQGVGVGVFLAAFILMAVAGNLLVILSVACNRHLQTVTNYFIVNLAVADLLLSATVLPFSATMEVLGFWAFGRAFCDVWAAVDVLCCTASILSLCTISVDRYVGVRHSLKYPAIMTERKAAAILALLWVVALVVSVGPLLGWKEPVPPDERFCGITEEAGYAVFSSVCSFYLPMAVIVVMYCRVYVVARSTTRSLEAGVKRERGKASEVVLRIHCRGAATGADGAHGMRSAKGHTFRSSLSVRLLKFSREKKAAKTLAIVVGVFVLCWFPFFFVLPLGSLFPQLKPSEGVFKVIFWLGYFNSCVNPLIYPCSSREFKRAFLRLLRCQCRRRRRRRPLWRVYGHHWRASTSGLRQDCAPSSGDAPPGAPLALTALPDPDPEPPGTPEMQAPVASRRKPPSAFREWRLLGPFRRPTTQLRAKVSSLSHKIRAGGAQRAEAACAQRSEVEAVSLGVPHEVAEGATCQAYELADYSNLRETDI

CCN(Cc1ccccc1C(F)(F)F)C(=O)C1CCN(S(=O)(=O)c2ccc3[nH]ncc3c2)CC1  inhibition (ligand displacement, radioligand): 5%
CC(C)(C)OC(=O)N1CCCC1CNC1CCC(c2cc(F)ccc2F)(S(=O)(=O)c2ccc(Cl)cc2)CC1 (centres unmarked)  inhibition (cell-free assay): 22.5%
N#Cc1cc(Cn2c(N3CCCC3)nc3ccccc32)ccc1F  inhibition (ligand displacement): -11.1%
CCN(CC)c1ccc(C2Nc3ccc(C(=O)c4ccccc4)cc3NC3=C2C(=O)CC(C)(C)C3)cc1 (centres unmarked)  inhibition (ligand displacement, radioligand): 8%
O=C(c1ccc(F)cc1)N(Cc1ccccc1)C1CCCCC1  inhibition (cell-free assay): 7%
CCCNc1nc2ccccc2n1Cc1ccc(Cl)cc1  inhibition (ligand displacement): 10.2%
O=C(Nc1ccc(S(=O)(=O)N2CCC(Cl)CC2)cc1)c1ccc([N+](=O)[O-])o1  inhibition (ligand displacement, radioligand): 8%
CC(=O)C1=C(C)N(c2cccc(C(F)(F)F)c2)C(=O)N[C@H]1c1ccc(C#N)nc1  inhibition (ligand displacement): 7.7%
